Data published in PMC8103725 (FASEB BioAdvances, 2021).
Each block holds one compound with its values, some of them ahead of it.

Columns and labels:
[1] = target: HEG1–KRIT1 interaction (EGFP‐KRIT1 FERM domain binding to HEG1 cytoplasmic tail on beads) (Homo sapiens, UniProt O00522); test: Flow cytometry bead assay for the HEG1–KRIT1 FERM domain interaction; conditions: for inhibition of the HEG1–KRIT1 interaction: result in words
[2] = test system: hCMEC/D3 cells; test: Western blot of pAkt‐S473 and total Akt in hCMEC/D3 cells; type: cell-based, human; conditions: for effect on Akt phosphorylation induced by HKi2: with HKi2 50 μM, MK‐2206 20 μM, LY294002 10 μM
How it was run: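 hCMEC/D3 cells were treated with 50 μM test compound or DMSO and washed twice in ice‑cold HBSS. They were lysed in RIPA (50 mM Tris pH 7.5, 150 mM NaCl, 1% NP‑40, 0.5% deoxycholate, 0.1% SDS, 2 mM EDTA, 50 mM NaF) with protease/phosphatase inhibitors and 1 mM Na3VO4. Lysates were spun at 20,000xg for 15 min at 4°C, resolved on 4–12% gels, and immunoblotted for phospho‑Akt Ser473 (1:250) and total Akt. Data are mean ± SEM.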

[3] = Aqueous solubility in assay buffer; type: physicochemical; conditions: assay buffer conditions
[4] = test system: PARD3 binding to HEG1 cytoplasmic tail; test: PARD3 pulldown assay with HEG1 matrix; design: species or system human; conditions: HUVEC lysates, 35 μM compound
How it was run: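 Clarified lysate (600 μg) was rotated overnight at 4°C with 20 μL neutravidin agarose carrying HEG1 wild‑type (1274–1381) or ΔYF (1274–1379) tail. Incubations contained DMSO, 35 μM test compound or 35 μM 2‑hydroxy‑1‑naphthoic acid. After three washes, bound PARD3 was detected by SDS–PAGE immunoblot with rabbit polyclonal anti‑PARD3.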

[5] = test system: hCMEC/D3 cells; test: qPCR of KLF4 and KLF2 mRNA in hCMEC/D3 cells; type: cell-based, human; conditions: 50 μM, 4 h
How it was run: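 Test compound came from a 10 mM DMSO stock, rotated 30 min at RT before use. hCMEC/D3 cells (passages 30–37, collagen‑coated, EGM‑2 MV, 37°C/5% CO2) were treated at the indicated doses (12 h dose–response) or over a time course, versus DMSO. RNA was extracted with TRIzol, and 1 µg was reverse‑transcribed with SuperScript III. qPCR used actin normalization and 2−ΔΔCT. Results are relative to vehicle ± SEM: n=3 t test, or n=4 one‑way ANOVA.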

[6] = test system: HUVEC; test: Genome‐wide RNA sequencing of HUVEC; type: cell-based, human; conditions: same conditions as HKi2, vs vehicle; data not shown
How it was run: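 HUVEC (passages 4–7) were grown on fibronectin in complete EGM‑2 at 37°C, 5% CO2, then given 75 μM test compound or DMSO for 24 h. Only RNA with RIN >8 was used; 400 ng went into TruSeq stranded mRNA libraries. Libraries were sequenced on HiSeq2500 (SR100, 30 million reads), mapped to GRCh release 96 with Hisat2, and analysed for differential expression with EdgeR.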

[7] = test system: klf2a expression in arterial and venous endothelium; test: Zebrafish klf2a reporter Tg; type: in vivo; conditions: 4 μM, 4 h from 26 hpf
How it was run: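 Tg(klf2a:H2B‑EGFP);Tg(kdrl:mCherry) embryos were exposed to test compound dissolved in fish egg water. At 30 hpf they were paralysed with tricaine and imaged by confocal microscopy. Nuclear EGFP intensity in vasculature was measured on nuclei outlined through Z, seven nuclei per embryo. Each experiment used two treated and two control embryos; two independent experiments were analysed.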

[8] = test system: hCMEC/D3 cells; test: Propidium iodide staining, cell viability; type: cell-based, human; conditions: 50 μM, 24 h, vs vehicle
How it was run: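 hCMEC/D3 cells were treated with test compound or the same DMSO concentration, then resuspended in PBS with 1% BSA and stained with propidium iodide. Samples were analysed by flow cytometry, counting PI‑positive cells as dead. Results are percentage viable cells ± SEM, n=3, one‑way ANOVA.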

HEG1–KRIT1 interaction (EGFP‐KRIT1 FERM domain binding to HEG1 cytoplasmic tail on beads), sequence (O00522 417-736): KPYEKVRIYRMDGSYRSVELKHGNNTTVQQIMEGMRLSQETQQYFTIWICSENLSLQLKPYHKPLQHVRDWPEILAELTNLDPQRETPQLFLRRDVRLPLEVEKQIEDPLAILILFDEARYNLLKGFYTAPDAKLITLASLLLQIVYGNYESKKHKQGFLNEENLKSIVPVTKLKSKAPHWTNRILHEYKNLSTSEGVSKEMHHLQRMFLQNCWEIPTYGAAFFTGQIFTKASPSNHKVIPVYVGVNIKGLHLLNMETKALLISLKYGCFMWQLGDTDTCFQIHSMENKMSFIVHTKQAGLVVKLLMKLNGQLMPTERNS

inhibition of the HEG1–KRIT1 interaction [1]: no inhibition
SMILES: O=Cc1nccc2ccccc12 [Compound 8]

inhibition of the HEG1–KRIT1 interaction [1]: moderate inhibition activity
SMILES: O=Cc1cc(-c2ccccc2)ccc1O [Compound 6]

SMILES: NC1(c2ccc(-c3nc4ccn5c(=O)[nH]nc5c4cc3-c3ccccc3)cc2)CCC1 [MK‐2206]
effect on Akt phosphorylation induced by HKi2 [2]: prevent the increase in Akt phosphorylation

aqueous solubility [3]: poor solubility | IC50 ([1]; IC50, competition, 70 nM EGFP‐KRIT1 FERM domain, 150 nM HEG1 on the beads): ~10 µM
SMILES: CC(NC(=O)c1ccccc1/N=C/c1c(O)ccc2ccccc12)c1ccccc1 (centres unmarked) [HKi1, Sirtinol]

SMILES: O=c1cc(N2CCOCC2)oc2c(-c3ccccc3)cccc12 [LY294002]
effect on Akt phosphorylation induced by HKi2 [2]: prevented an increase in Akt signaling

SMILES: O=C(O)c1c(O)ccc2ccccc12 [Compound 9, 2‐hydroxy‐1‐naphthoic acid]
PARD3 binding to HEG1 [4]: no effects | KLF2 mRNA levels [5]: did not elevate | KLF4 mRNA levels [5]: did not elevate | effects on HUVECs gene expression by RNA‐Seq [6]: no significant effects | Akt phosphorylation (pAkt‐S473) ([2]; 50 μM, 4 h): did not elevate Akt activity | nuclear EGFP (klf2a reporter) in arterial and venous endothelium [7]: no effects | cell viability [8]: no statistical difference | inhibition of the HEG1–KRIT1 interaction [1]: does not block KRIT1 binding to HEG1
